Positions count from the first letter of the chain named.
Key:
S307A mutant rat α3 GlyR = molecular target: T1, S307A mutant rat α3 GlyR (Rattus norvegicus, UniProt P24524, S329A); assay: Whole-cell patch-clamp of IGly in HEK-293 cells expressing S307A mutant α3 GlyRs; format: cell-based; settings: 10 μM AEA, 5 min sustained, EC2 Gly (100 μM)
T1 sequence (P24524 34-464 S329A): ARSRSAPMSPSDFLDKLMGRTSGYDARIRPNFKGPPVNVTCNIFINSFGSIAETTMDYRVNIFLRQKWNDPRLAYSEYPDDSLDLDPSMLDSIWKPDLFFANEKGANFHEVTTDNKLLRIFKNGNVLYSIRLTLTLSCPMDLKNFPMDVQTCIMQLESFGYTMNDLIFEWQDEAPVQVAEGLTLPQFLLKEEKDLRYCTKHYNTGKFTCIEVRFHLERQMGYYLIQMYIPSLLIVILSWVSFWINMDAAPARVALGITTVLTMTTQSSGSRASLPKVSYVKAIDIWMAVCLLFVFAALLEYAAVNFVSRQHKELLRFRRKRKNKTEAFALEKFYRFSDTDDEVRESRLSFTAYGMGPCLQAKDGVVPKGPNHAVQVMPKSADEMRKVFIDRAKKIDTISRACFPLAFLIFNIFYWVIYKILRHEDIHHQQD

[1] = molecular target: T2, G254A mutant human α1 GlyR (Homo sapiens, UniProt P23415, G282A); assay: Whole-cell patch-clamp of IGly in HEK-293 cells expressing G254A mutant α1 GlyRs; format: cell-based; settings: AEA 5 min sustained incubation
T2 sequence (P23415 29-457 G282A): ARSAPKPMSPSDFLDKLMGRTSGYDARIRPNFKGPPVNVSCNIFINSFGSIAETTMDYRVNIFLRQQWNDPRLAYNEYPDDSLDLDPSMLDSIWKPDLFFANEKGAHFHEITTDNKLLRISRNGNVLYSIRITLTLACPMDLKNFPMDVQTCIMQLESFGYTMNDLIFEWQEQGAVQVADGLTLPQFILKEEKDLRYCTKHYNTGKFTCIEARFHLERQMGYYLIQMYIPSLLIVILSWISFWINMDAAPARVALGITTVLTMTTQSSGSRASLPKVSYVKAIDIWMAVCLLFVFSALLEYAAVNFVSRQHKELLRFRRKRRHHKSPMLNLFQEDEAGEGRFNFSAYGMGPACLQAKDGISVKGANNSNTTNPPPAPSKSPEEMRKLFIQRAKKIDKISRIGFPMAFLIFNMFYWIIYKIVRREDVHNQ

human α1 GlyR = molecular target: T3, human α1 GlyR (Homo sapiens, UniProt P23415); assay: cell-based; format: cell-based; settings: for average percent potentiation of IGly: concentration-response (Fig. 1E)
T3 sequence (P23415 29-457): T2 sequence (P23415 29-457 G282A) with A254G

α1β1 GlyRs = α1β1 GlyRs (Homo sapiens, UniProt P23415); format: cell-based
α1β1 GlyRs, sequence (P23415 29-457): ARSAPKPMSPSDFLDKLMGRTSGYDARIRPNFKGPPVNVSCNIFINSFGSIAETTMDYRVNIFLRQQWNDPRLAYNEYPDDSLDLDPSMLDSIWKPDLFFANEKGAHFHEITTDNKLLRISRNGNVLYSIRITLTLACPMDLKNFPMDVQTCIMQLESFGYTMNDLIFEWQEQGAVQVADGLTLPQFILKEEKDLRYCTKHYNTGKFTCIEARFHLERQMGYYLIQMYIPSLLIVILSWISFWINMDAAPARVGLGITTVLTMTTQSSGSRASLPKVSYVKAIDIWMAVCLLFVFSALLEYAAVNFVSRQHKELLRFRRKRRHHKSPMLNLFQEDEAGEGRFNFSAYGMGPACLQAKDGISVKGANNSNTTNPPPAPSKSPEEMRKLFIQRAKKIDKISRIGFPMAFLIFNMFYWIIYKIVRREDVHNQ
α1β1 GlyRs, sequence (P48167 23-497 partner): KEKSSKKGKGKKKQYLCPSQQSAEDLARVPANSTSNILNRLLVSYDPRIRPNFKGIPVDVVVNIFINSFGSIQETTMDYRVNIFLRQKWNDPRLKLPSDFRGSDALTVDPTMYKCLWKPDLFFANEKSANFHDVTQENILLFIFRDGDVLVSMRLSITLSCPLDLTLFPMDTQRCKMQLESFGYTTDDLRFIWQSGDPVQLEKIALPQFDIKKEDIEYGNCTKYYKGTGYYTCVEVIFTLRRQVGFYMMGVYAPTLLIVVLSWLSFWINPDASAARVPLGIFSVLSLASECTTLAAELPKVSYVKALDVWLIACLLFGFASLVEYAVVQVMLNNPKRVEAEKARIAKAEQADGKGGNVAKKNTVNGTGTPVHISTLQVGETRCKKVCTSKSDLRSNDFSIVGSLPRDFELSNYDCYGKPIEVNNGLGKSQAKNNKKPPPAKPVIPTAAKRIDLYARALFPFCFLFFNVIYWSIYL

CB1 receptors = settings: read-out: binding affinity (Ki) for CB1 receptors; ref Pertwee, 2000; cited from earlier work
A303S mutant rat α2 GlyR = molecular target: T4, A303S mutant rat α2 GlyR (Rattus norvegicus, UniProt P22771, A330S); assay: Whole-cell patch-clamp of IGly in HEK-293 cells expressing A303S mutant α2 GlyRs; format: cell-based; settings: 10 μM AEA, 5 min sustained, EC2 Gly (20 μM)
T4 sequence (P22771 28-452 A330S): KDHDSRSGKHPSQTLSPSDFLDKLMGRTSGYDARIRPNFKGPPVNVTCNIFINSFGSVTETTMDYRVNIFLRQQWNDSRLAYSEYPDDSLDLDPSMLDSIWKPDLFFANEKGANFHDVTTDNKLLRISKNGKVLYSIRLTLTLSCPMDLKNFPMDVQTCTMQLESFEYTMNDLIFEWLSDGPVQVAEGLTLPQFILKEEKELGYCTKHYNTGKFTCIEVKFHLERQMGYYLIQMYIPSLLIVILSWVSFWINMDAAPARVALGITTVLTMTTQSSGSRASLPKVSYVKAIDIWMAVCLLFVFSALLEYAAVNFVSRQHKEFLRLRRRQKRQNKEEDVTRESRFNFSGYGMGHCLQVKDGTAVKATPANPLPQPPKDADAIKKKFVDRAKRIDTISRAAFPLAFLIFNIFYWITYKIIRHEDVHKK

[2] = test system: native GlyRs in cultured spinal neurons; assay: Whole-cell patch-clamp of Gly-activated current; format: cell-based, rat; settings: for average percent potentiation of IGly: concentration-response (Fig. 1E), EC2 Gly
Outline: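 Spinal cords from postnatal day 0 rats, papain-dissociated (20 U/ml, 37°C, 40 min). Plated at 300,000 cells/ml on poly-d-lysine in MEM/10% FBS, cultured ≥10 d, washed 30 min in external solution. Whole-cell, −60 mV, 20–22°C.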

SMILES: CCCCC/C=C\C/C=C\C/C=C\C/C=C\CCCC(=O)NCCO [AEA, anandamide]
- AEA-induced potentiation of IGly (S307A mutant rat α3 GlyR): 249 ± 48%
- AEA-induced potentiation of IGly [1]: 597 ± 77%
- EC50 (human α1 GlyR): 4.2 ± 1.95 µM
- time to maximal potentiation of IGly (human α1 GlyR; 1 μM AEA sustained application, α1 homomeric): 5 min
- average percentage potentiation of IGly (human α1 GlyR; 1 μM AEA, 5 min sustained application, EC2 Gly, α1 (Fig. 1C)): 97 ± 16%
- percentage potentiation of IGly, initial value (human α1 GlyR; 1 μM AEA, after 1 min of AEA exposure, HEK-293 cells): 3 ± 1%
- average percent potentiation of IGly (human α1 GlyR; 1 μM AEA, EC2 Gly): 91 ± 9%
- average percent potentiation of IGly (human α1 GlyR; 3 μM AEA, EC2 Gly): 311 ± 86%
- AEA-induced potentiation of IGly, simultaneous application (human α1 GlyR; 10 μM AEA simultaneously applied only with Gly, wild-type α1): 108 ± 15%
- average percentage potentiation of IGly (human α1 GlyR; 10 μM AEA, Gly 30 μM): 102 ± 49%
- average percentage potentiation of IGly (human α1 GlyR; 10 μM AEA, Gly 100 μM): 24 ± 6%
- average percent potentiation of IGly (human α1 GlyR; 10 μM AEA, Gly 10 μM): 712 ± 96%
- average percent potentiation of IGly (human α1 GlyR; 30 μM AEA, EC2 Gly): 824 ± 278%
- maximal potentiation of α1 GlyRs (human α1 GlyR; AEA applied continuously for 5 min with intermittent Gly): 700–800%
- direct activation of current by AEA alone (human α1 GlyR; even at high concentrations (> 30 μM), no Gly, cell type not specified): did not trigger detectable current
- time to maximal potentiation of IGly (α1β1 GlyRs; 1 μM AEA sustained application, α1β1 heteromeric): 5 min
- average percentage potentiation of IGly (α1β1 GlyRs; 1 μM AEA, 5 min sustained application, EC2 Gly, α1β1 (Fig. 1C)): 85 ± 12%
- Ki (CB1 receptors): 0.061 to 0.543 µM
- AEA-induced potentiation of IGly (A303S mutant rat α2 GlyR): 580 ± 110%
- time to maximal potentiation of IGly ([2]; 1 μM AEA sustained application): 5 min
- average percentage potentiation of IGly ([2]; 1 μM AEA, 5 min sustained application, EC2 Gly (Fig. 1C)): 86 ± 24%
- percentage potentiation of IGly, initial value ([2]; 1 μM AEA, after 1 min of AEA exposure, neurons): 6 ± 6%
- average percent potentiation of IGly ([2]; 1 μM AEA): 79 ± 19%
- average percent potentiation of IGly ([2]; 3 μM AEA): 236 ± 52%
- average percent potentiation of IGly ([2]; 10 μM AEA): 636 ± 87%
- average percent potentiation of IGly ([2]; 30 μM AEA): 800 ± 71%
